ChEMBL document CHEMBL1136809, “Synthesis and structure-affinity relationships of novel N-(1-ethyl-4-methylhexahydro-1,4-diazepin-6-yl)pyridine-3-carboxamides with potent serotonin 5-HT3 and dopamine D2 receptor antagonistic activity” (J Med Chem, 2003)

Legend:
[1] = target: T1, Serotonin 3 (5-HT3) receptor (Rattus norvegicus, UniProt P35563+Q9JJ16); assay: Concentration required to inhibit the binding of radioligand [3H]GR-65630 to serotonin 5-hydroxytryptamine-3 receptor (5-HT 3 receptor)in rat brain cortical membrane; format: tissue-based
T1 sequence (P35563 whole entry): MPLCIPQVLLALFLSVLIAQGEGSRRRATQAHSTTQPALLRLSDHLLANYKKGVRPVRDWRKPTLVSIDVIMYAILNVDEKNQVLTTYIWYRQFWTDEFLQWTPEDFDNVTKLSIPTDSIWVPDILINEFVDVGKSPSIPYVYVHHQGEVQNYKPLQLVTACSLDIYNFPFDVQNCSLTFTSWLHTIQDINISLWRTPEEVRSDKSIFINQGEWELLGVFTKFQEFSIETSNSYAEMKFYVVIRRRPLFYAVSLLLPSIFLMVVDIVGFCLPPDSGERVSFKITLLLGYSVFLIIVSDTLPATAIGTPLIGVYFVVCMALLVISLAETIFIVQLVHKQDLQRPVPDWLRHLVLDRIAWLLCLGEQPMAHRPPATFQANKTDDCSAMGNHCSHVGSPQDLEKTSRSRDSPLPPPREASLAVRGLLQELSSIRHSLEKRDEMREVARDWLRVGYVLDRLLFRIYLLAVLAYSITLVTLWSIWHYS
T1 sequence (Q9JJ16 whole entry): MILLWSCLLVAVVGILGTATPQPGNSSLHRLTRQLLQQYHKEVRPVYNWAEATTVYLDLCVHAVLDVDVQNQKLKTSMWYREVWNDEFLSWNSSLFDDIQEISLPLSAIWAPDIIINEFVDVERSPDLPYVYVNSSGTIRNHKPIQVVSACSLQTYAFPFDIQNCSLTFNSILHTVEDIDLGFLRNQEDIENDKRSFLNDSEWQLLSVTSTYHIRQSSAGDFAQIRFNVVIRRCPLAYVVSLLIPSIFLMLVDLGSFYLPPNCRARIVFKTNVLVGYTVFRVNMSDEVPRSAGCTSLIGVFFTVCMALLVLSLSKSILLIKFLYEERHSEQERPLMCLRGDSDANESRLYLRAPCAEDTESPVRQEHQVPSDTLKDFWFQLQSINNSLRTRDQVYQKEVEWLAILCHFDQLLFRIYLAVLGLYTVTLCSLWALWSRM

[2] = target: T2, D(2) dopamine receptor (Rattus norvegicus, UniProt P61169); assay: Inhibition of the binding of radioligand [3H]spiperone to dopamine receptor D2 in rat brain synaptic membrane; format: cell membranes
T2 sequence (P61169 whole entry): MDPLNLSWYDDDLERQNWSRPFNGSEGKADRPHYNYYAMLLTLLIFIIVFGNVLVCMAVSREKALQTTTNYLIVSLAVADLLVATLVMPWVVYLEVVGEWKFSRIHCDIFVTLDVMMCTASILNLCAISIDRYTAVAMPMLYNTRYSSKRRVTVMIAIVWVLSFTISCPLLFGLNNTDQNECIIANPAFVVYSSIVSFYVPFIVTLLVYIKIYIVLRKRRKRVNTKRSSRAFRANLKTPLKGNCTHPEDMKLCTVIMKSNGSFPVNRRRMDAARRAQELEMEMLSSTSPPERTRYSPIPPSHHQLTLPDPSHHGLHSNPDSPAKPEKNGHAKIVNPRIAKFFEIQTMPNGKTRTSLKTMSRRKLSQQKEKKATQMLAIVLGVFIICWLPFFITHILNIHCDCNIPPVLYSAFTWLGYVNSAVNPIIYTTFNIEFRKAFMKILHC

[3] = target: T1, Serotonin 3 (5-HT3) receptor; assay: Concentration of compound required to inhibit the binding of radioligand [3H]GR-65630 to 5-hydroxytryptamine 3 receptor in rat brain cortical membrane; format: cell membranes
Outline: (§1)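 Displacement of [³H]GR65630 from rat cerebral cortex membranes, following an earlier [³H]quipazine binding protocol. IC50, the concentration giving 50% inhibition of specific binding, in nM by probit (linear regression) analysis. Values given as mean with 95% confidence limits.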

[4] = target: T1, Serotonin 3 (5-HT3) receptor; assay: Concentration of compound required to inhibit the binding of radioligand [3H]GR-65630 to serotonin 5-hydroxytryptamine 3 receptor in rat cortical membrane; format: cell membranes; outline: as §1
[5] = target: T3, 5-hydroxytryptamine receptor 4 (Cavia porcellus, UniProt O70528); assay: Concentration of compound required to inhibit the binding of radioligand [3H]GR-113808 to 5-hydroxytryptamine 4 receptor in guinea pig striatum; format: tissue-based
T3 sequence (O70528 whole entry): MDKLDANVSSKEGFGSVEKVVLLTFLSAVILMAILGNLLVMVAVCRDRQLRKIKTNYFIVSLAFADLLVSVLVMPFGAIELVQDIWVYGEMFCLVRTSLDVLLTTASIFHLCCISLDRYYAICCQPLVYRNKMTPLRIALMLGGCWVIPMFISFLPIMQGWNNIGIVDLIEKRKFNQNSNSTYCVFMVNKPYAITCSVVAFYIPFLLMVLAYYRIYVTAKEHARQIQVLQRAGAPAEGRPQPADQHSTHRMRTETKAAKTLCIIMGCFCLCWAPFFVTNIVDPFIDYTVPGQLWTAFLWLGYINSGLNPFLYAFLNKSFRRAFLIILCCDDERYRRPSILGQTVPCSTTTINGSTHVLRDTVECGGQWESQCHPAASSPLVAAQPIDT

[6] = target: T2, D(2) dopamine receptor; assay: Concentration of compound required to inhibit the binding of radioligand [3H]-spiperone to Dopamine receptor D2 in rat striatum; format: tissue-based
Outline: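 Competition binding against [³H]spiperone in rat striatum. IC50, the concentration inhibiting 50% of specific radioligand binding, in nM by probit (linear regression) analysis. Reported as mean with 95% confidence limits.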

[7] = system: Canis familiaris; assay: Percent inhibition of apomorphine (0.3 mg/kg) induced emesis in dogs when 1 mg/kg of compound administered perorally; format: functional; settings: Canis lupus familiaris, route oral
Outline: (§2)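 Male beagle dogs weighing 10–16 kg, in groups of three to six, were pretreated orally with test compound. Apomorphine hydrochloride (0.3 mg/kg) was injected subcutaneously 2 h later to elicit emesis.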

[8] = target: T3, 5-hydroxytryptamine receptor 4; assay: Inhibition of [3H]GR-113808 binding to guinea pig striatum 5-hydroxytryptamine 4 receptor; format: tissue-based
[9] = target: T1, Serotonin 3 (5-HT3) receptor; assay: Inhibition of [3H]GR-65630 binding to rat cortical membrane serotonin 5-hydroxytryptamine 3 receptor
[10] = target: T2, D(2) dopamine receptor; assay: Affinity towards Dopamine receptor D2 in rat striatum using [3H]spiperone as radioligand; format: tissue-based
[11] = target: T2, D(2) dopamine receptor; assay: Affinity of compound towards Dopamine receptor D2 in rat striatum using [3H]spiperone as radioligand; format: tissue-based
Outline: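 Competition binding against [3H]spiperone in rat striatal (brain synaptic) membranes. IC50 is the concentration giving 50% inhibition of specific radioligand binding, in nM, derived by linear regression (Probit analysis). Reported as mean with 95% confidence limits.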

[12] = system: Canis familiaris; assay: Effective dose for inhibition of apomorphine (0.3 mg/kg) induced emesis in dogs when 1 mg/kg of compound administered perorally; format: functional, Canis lupus familiaris; settings: route oral; outline: as §2
[13] = target: T4, D(3) dopamine receptor (Rattus norvegicus, UniProt P19020); assay: Concentration of compound required to inhibit the binding of radioligand [3H](R)-7-OH-DPAT to Dopamine receptor D3 in rat striatum.
T4 sequence (P19020 whole entry): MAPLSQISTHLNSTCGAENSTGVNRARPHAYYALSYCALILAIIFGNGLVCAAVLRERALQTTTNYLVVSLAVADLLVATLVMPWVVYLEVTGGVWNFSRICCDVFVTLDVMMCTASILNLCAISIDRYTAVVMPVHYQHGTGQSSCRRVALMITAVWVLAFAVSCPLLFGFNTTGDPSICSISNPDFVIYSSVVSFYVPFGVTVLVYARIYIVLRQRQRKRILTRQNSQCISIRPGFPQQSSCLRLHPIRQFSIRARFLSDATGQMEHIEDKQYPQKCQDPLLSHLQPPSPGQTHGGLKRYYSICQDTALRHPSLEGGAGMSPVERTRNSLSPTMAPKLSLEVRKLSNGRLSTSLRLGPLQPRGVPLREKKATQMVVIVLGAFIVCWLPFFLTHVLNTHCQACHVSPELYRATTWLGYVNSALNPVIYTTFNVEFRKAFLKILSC

[14] = target: T3, 5-hydroxytryptamine receptor 4; assay: Concentration of compound required to inhibit the binding of radioligand [3H]GR-113808 to 5-hydroxytryptamine 4 receptor in guinea-pig striatum; format: tissue-based
[15] = target: T4, D(3) dopamine receptor; assay: Concentration of compound required to inhibit the binding of radioligand [3H](R)-7-OH-DPAT to Dopamine receptor D3 in rat striatum; format: tissue-based
[16] = target: T3, 5-hydroxytryptamine receptor 4; assay: Concentration of compound required to inhibit the binding of radioligand [3H]GR-113808 to serotonin 5-hydroxytryptamine 4 receptor in guinea-pig striatum; format: tissue-based
[17] = Canis lupus familiaris, read-out: ED50

SMILES	IC50 [1] [µM]	IC50 [2] [µM]	inhibition in vivo at 1 mg/kg [7] [%]	Ki [8] [µM]	also measured
CCN1CCN(C)CC(NC(=O)c2cc(Cl)cc3c2OCC3)C1 (stereo not drawn)	0.0299	> 1	–	–	–
CCN1CCN(C)CC(NC(=O)c2cnc(NC)nc2OC)C1 (stereo not drawn)	–	> 1	–	–	IC50 [3]: 0.157 µM
COc1cc(N)c(Cl)cc1C(=O)NC1CN(C)CCN(Cc2ccccc2)C1 (stereo not drawn)	–	–	–	–	IC50 [4]: 0.00207 µM; IC50 [5]: > 1 µM; IC50 [6]: > 1 µM
CCN1CCN(C)CC(NC(=O)c2cc(Cl)cn3ccnc23)C1 (stereo not drawn)	0.148	> 1	–	–	–
CCN1CCN(C)CC(NC(=O)c2cc(Cl)cc3c2OCC(=O)N3C)C1 (stereo not drawn)	0.0387	> 1	–	–	–
CCN1CCN(C2CC2)CC(NC(=O)c2cc(Br)c(NC)nc2OC)C1 (stereo not drawn)	0.00069	0.0129	25	–	–
COc1cc(N)c(Cl)cc1C(=O)NC1CC2CCC(C1)N2Cc1ccccc1 (stereo not drawn)	–	–	–	0.233	–
CCN1CCN(CC)CC(NC(=O)c2cc(Cl)c(NC)nc2OC)C1	0.00065	0.0278	53	–	–
CCOc1nc(NC)c(Cl)cc1C(=O)NC1CN(C)CCN(CC)C1 (stereo not drawn)	0.00055	0.0429	40	–	–
COc1cc(N)c(Cl)cc1C(=O)NC1CCN(C)CC1	–	–	–	0.832	–
CCN1CCN(C)C[C@@H](NC(=O)c2cc(Cl)c(N)c3c2OCC3)C1	0.0037	0.637	–	–	–
CCN1CCN(C)C[C@@H](NC(=O)c2cc(Cl)c(OC)nc2NC)C1	> 0.1	> 1	–	–	–
COc1cc(N)c(Cl)cc1C(=O)NCCN(C)Cc1ccccc1	–	–	–	0.867	Ki [9]: > 1 µM; Ki [10]: 0.0243 µM
COc1cc(N)c(Cl)cc1C(=O)N[C@@H]1CN2CCC1CC2	–	–	–	0.383	–
CCN1CCN(C)CC(NC(=O)c2cc(Br)c(N(C)C)nc2OC)C1 (stereo not drawn)	–	–	83	–	–
COc1cc(N)c(Cl)cc1C(=O)NC[C@@H]1CCN2CCC[C@@H]12	–	–	–	0.021	Ki [11]: > 10 µM
CCN1CCN(C)CC(NC(=O)c2[nH]nc3ccccc23)C1 (stereo not drawn)	0.00656	> 1	–	–	–
CCN1CCN(CC)CC(NC(=O)c2cc(Br)c(NC)nc2OC)C1	0.00059	0.0209	69	–	–

SMILES	IC50 [1] [µM]	IC50 [2] [µM]	inhibition in vivo at 1 mg/kg [7] [%]	Ki [8] [µM]	also measured
CCOc1nc(NC)c(Br)cc1C(=O)NC1CN(C)CCN(CC)C1 (stereo not drawn)	0.00148	0.0864	–	–	–
CNc1nc(OC)c(C(=O)NC2CN(C)CCN(C)C2)cc1Cl	0.0013	0.137	20	–	–
CNc1nc(OC)c(C(=O)NC2CN(C)CCN(C3CC3)C2)cc1Br (stereo not drawn)	0.00076	0.0471	14	–	–
CCNc1nc(OC)c(C(=O)NC2CN(C)CCN(CC)C2)cc1Cl (stereo not drawn)	–	–	42	–	–
CCN1CCN(C)C[C@@H](NC(=O)c2cc(Cl)c(NC)nc2OC)C1	–	–	52	–	–
CCN1CCN(C)C[C@@H](NC(=O)c2cc(Cl)c(NC)cc2OC)C1	–	–	100	–	IC50 [5]: > 1 µM; ED50 [12, 17]: 0.13 mg/kg; ED50 ([12]; dose 1 mg/kg): 0.13 mg/kg; IC50 [13]: 0.0151 µM
CCN1CCN(C)C[C@H](NC(=O)c2cc(Br)c(NC)nc2OC)C1	0.00128	0.122	47	–	IC50 [14]: > 1 µM; IC50 [15]: 0.0143 µM
CCN1CCN(C)CC(NC(=O)c2cc(Br)c(NC)nc2OC)C1 (stereo not drawn)	0.00097	–	–	–	–
CCN1CCN(C)C[C@@H](NC(=O)c2cc(Br)c(NC)nc2OC)C1	0.0012	0.00688	100	–	IC50 [16]: > 10 µM; ED50 [12, 17]: 0.12 mg/kg; IC50 [15]: 0.00113 µM
COc1cc(N)c(Cl)cc1C(=O)NC1CC2CCC(C1)N2C (stereo in doubt)	–	–	–	0.048	–
COc1cc(N)c(Cl)cc1C(=O)NC1CC2CCC(C1)N2C (stereo in doubt; 2)	–	–	–	> 1	–
COc1cc(N)c(Cl)cc1C(=O)NC1CCN(Cc2ccccc2)CC1 [CLEBOPRIDE]	–	–	–	0.104	–
O=c1[nH]c2ccccc2n1CCCN1CCC(n2c(=O)[nH]c3cc(Cl)ccc32)CC1 [DOMPERIDONE]	–	–	–	–	IC50 [5]: > 1 µM
CCN(CC)CCNC(=O)c1cc(Cl)c(N)cc1OC [METOCLOPRAMIDE]	0.228	–	100	0.546	IC50 [16]: 0.912 µM; Ki [9]: 0.21 µM; ED50 [12, 17]: 0.45 mg/kg; IC50 [15]: 0.0613 µM
CCOc1cc(N)c(Cl)cc1C(=O)NCC1CN(Cc2ccc(F)cc2)CCO1 (stereo not drawn) [MOSAPRIDE]	–	–	–	0.0699	Ki [9]: 1.19 µM; Ki [10]: > 10 µM
Cc1nccn1CC1CCc2c(c3ccccc3n2C)C1=O (stereo not drawn) [ONDANSETRON]	–	> 1	–	–	–
COc1cc(N)c(Cl)cc1C(=O)NC1CCN2CCCC1C2 (stereo not drawn) [RENZAPRIDE]	–	–	–	0.0404	Ki [9]: 0.0053 µM; Ki [10]: > 10 µM
